Sampled rows, rich in hits. Any-hit rate of the full collection: about 2.9%.
RBBP9 inh = human RBBP9 inhibitors, primary screen, biochemical, fluorescence polarization, FP-Rh probe, HTS; recombinant RBBP9; 220,000 compounds, 0.2% hits; inhibition, % at 7.94 µM;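 active = inhibition above the campaign mean of all tested compounds plus 3 SD, cut at about 14% in these data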
Target sequence (O75884 whole entry, looked up): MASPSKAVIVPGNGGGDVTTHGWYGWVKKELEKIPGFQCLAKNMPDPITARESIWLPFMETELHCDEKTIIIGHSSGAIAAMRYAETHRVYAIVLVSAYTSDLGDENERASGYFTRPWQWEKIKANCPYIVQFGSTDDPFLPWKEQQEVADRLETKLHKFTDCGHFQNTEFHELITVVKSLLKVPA
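Measured by: FP readout at 525/598 nm; material: recombinant human RBBP9; also added: Serine-hydrolase probe FP-Rh, 375 nM pre-mixing; medium: Tris buffer pH 8.0, NaCl, Pluronic; replication: one well per compound; doses: one concentration, 7.94 µM nominal, 0.794% DMSO; timing: preincubation 30 min plus labeling 45 min at 25 °C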
RanGTP-Imp inh = inhibitors of RanGTP-importin-beta interaction, primary screen, biochemical, FRET, CFP-Ran, YFP-importin-beta, homogeneous | inhibition, % (concentration not given with the values) | 300,000 compounds, 1.1% hits | cell-free CFP-Ran/YFP-importin-beta FRET ratio | AID 2216, 2009;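 active = more than half of the replicate wells show a fall in the fluorescence ratio signal beyond about 16%, limit read from the data, passing the limit was not always enough; inconclusive = exactly half of the replicate wells pass the set limit; inactive = fewer than half of replicates pass the limit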
Runt-SMMHC FRET = inhibitors of RUNX1 Runt–CBFb-SMMHC binding, primary screen, biochemical, FRET, Cerulean-Runt, Venus-CBFb-SMMHC, uHTS | inhibition, % at 20 µM | AID 1434, 2008 | 220,000 compounds, 0.74% hits | Runt-related transcription factor 1 (Homo sapiens) + Core-binding factor subunit beta … | Cerulean-Runt/Venus-CBFb-SMMHC FRET ratio 530/480, 1 h;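 active = mean inhibition across duplicate retests at 20 µM reaching about 50%, limit read from the data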;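 also: inhibitors lower the FRET ratio by blocking Runt binding to CBFb-SMMHC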
PfM18AAP inh = PfM18AAP inhibitors, malaria aminopeptidase, primary screen, biochemical, QFRET, recombinant enzyme; M18 aspartyl aminopeptidase (Plasmodium falciparum 3D7); H-Glu-NHMec fluorogenic cleavage; inhibition, % at 7.35 µM; 290,000 compounds, 1.2% hits;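 active = inhibition above the campaign mean inhibition over all tested compounds plus 3 SD, cut at about 28% in these data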
Hck-Nef inh = inhibitors of Nef-activated human Hck kinase, primary screen, biochemical, Z-Lyte FRET, 384-well, Hck-YEEI | inhibition, % at 20 µM | Recombinant Hck-YEEI plus Nef, Z-Lyte FRET kinase assay | 220,000 compounds, 0.68% hits | AID 463187, 2010;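 active = Hck-Nef kinase inhibition above about 50%, limit read from the data; inactive = inhibition below that limit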
Runt-CBFb FRET = inhibitors of RUNX1 Runt–CBFb binding, primary screen, biochemical, FRET, Cerulean-Runt, Venus-CBFb, uHTS; Runt-related transcription factor 1 (Homo sapiens) + Core-binding factor subunit beta …; Cerulean-Runt/Venus-CBFb FRET ratio 530/480, 1 h; inhibition, % at 20 µM; 220,000 compounds, 0.46% hits; AID 1496, 2009;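 active = inhibition over about 50% at 20 µM in the single-dose screen, limit read from the data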
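Reagent – Venus-CBFb binding partner, 100 nM · Assay system – Cerulean-tagged RUNX1 Runt domain (FRET donor) fusion protein · Input – 100 nM per protein · Incubation – two 1 h room-temperature incubations shielded from light · Measured by – FRET fluorescence · Medium – Tris buffer pH 7.5 with salts and BSA · Benchmarks – unlabeled CBFb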
Each line names hits and unclear results; the compound was inactive in the other large screens.

O=C(CCN1C(=O)c2ccccc2C1=O)N1CCN(Cc2ccccc2)CC1	none
CC1Sc2ccc(S(=O)(=O)CCC(=O)N3CCc4ccccc43)cc2NC1=O (stereo unspecified)	none (no result: RBBP9 inh, Runt-SMMHC FRET, Hck-Nef inh, Runt-CBFb FRET)
COc1ccc(NC(=O)CSCc2cc(=O)n3nc(C4CC4)sc3n2)cc1	none (no result: RBBP9 inh, Runt-SMMHC FRET, Hck-Nef inh, Runt-CBFb FRET)
CCN1CCCc2cc(CN(CCN3CCOCC3)C(=S)Nc3ccccc3OC)ccc21	none
Cc1ccc(C(=O)NCC(=O)N2CCC(Cc3ccccc3)CC2)cc1	none (no result: RBBP9 inh, Runt-SMMHC FRET, Hck-Nef inh, Runt-CBFb FRET)
Cc1ccc(-c2ccc(C3C(C#N)=C(N)Oc4n[nH]c(C)c43)o2)cc1 (stereo unspecified)	RanGTP-Imp inh 39
Clc1ccc(-c2nc3cnccn3c2Nc2ccc3c(c2)OCO3)cc1	PfM18AAP inh 31.2
Cc1oc(C)c2c(=O)ccc3c(c12)OC(N)=C(C#N)C3c1ccc(F)cc1 (stereo unspecified)	none
Cc1cc(=O)oc(C)c1C(=O)Nc1ccc2ncccc2c1	Runt-SMMHC FRET 59
N#CC1=C2SCN(Cc3ccco3)CN2C(=O)CC1c1cccc2ccccc12 (stereo unspecified)	PfM18AAP inh 29.8
COCCn1c(SCCN2CCOCC2)nc2c1c(=O)[nH]c(=O)n2C	PfM18AAP inh 30
O=C(CCN1C(=O)c2ccccc2C1=O)NCc1ccccc1	none (no result: RBBP9 inh, Runt-SMMHC FRET, Hck-Nef inh, Runt-CBFb FRET)
O=C(Cc1ccc(Cl)cc1Cl)Nc1cccc(S(=O)(=O)Nc2ccccc2F)c1	PfM18AAP inh 29
O=C(Nc1cccnc1)c1ccccc1-c1ccccc1	none (no result: Runt-SMMHC FRET, Runt-CBFb FRET)
Cc1ccnc2ccc(SC(F)(F)F)cc12	none
O=C(Nc1cccc(S(=O)(=O)Nc2ccccc2F)c1)c1ccc2ccccc2n1	PfM18AAP inh 30
CCCc1cc(Nc2c(C)n(C)n(-c3ccccc3)c2=O)n2c(nc3ccccc32)c1C#N	RanGTP-Imp inh 107
N#CC1=C(N)N(c2ccccc2)C2=C(C(=O)CCC2)C1c1cccs1 (stereo unspecified)	PfM18AAP inh 29
Cn1nc(C(=O)NCC2CCCO2)c2ccccc2c1=O (stereo unspecified)	none
N#CC(C(=O)NCCc1ccccc1)c1nc2ccccc2nc1N1CCCCC1 (stereo unspecified)	RanGTP-Imp inh 36.7
CCN(CC)S(=O)(=O)c1ccc(NC2CCCc3ccccc32)nc1 (stereo unspecified)	none
CCOC(=O)N1CCN(c2ccccc2OC)CC1	none
N=c1c(C(=O)NCC2CCCO2)cc2c(=O)n3ccccc3nc2n1Cc1cccnc1 (stereo unspecified)	RanGTP-Imp inh 182.1, Runt-SMMHC FRET 57.4, Hck-Nef inh 128.2
Cc1ccc(CSc2nc3ccccc3c(=O)n2C)cc1	none (no result: RBBP9 inh, Runt-SMMHC FRET, Hck-Nef inh, Runt-CBFb FRET)
O=C(O)c1cc(-c2ccc(/C=C3\NC(=O)N(c4ccc(Cl)cc4)C3=O)o2)ccc1Cl	Runt-SMMHC FRET 81.1
CCN(c1ccccc1)S(=O)(=O)c1cc(C(=O)Oc2ccc3c(C)cc(=O)oc3c2)ccc1C	Hck-Nef inh 56
CCCc1cc(=O)oc2c3c(c(Cl)cc12)OCN(CCCO)C3	RanGTP-Imp inh 62.2 (no result: RBBP9 inh, Runt-SMMHC FRET, Hck-Nef inh, Runt-CBFb FRET)
